# Data reported in ChEMBL document CHEMBL1123290, “Synthesis, antimalarial activity, and quantitative structure-activity relationships of tebuquine and a series of related 5-[(7-chloro-4-quinolinyl)amino]-3-[(alkylamino)methyl] [1,1'-biphenyl]-2-ols and N omega-oxides” (1986).
# Legend:
# Assay type in all cases: functional
# Plasmodium berghei [1] = experiment: Change in mean survival time of Plasmodium berghei infected mice (Mus musculus) on 1.25 mg/kg subcutaneous dose
# Plasmodium berghei [2] = experiment: Difference in mean survival time of Plasmodium berghei infected mice (Mus musculus) after 10 mg/kg subcutaneous dose
# Plasmodium berghei [3] = experiment: Change in mean survival time for control (average 6.2 days) versus treated mice (Mus musculus) after 160 mg/kg subcutaneous dose
# Plasmodium berghei [4] = experiment: Change in mean survival time of Plasmodium berghei infected mice (Mus musculus) after […] subcutaneous dose
# Plasmodium berghei [5] = experiment: Change in mean survival time for control (average 6.2 days) versus treated mice (Mus musculus) after 20 mg/kg subcutaneous dose
# Plasmodium berghei [6] = experiment: Change in mean survival time for control (average 6.2 days) versus treated mice (Mus musculus) after 320 mg/kg subcutaneous dose
# Plasmodium berghei [7] = experiment: Change in mean survival time for control (average 6.2 days) versus treated mice (Mus musculus) after 40 mg/kg subcutaneous dose
# Plasmodium berghei [8] = experiment: Change in mean survival time of Plasmodium berghei infected mice (Mus musculus) after 5 mg/kg subcutaneous dose
# Plasmodium berghei [9] = experiment: Change in mean survival time in control (average 6.2 days) versus treated mice (Mus musculus) after 80 mg/kg subcutaneous dose
# Mus musculus [10] = experiment: Delta MST, difference in mean survival time of the control mice (an average of 6.2 days) from the mean survival time of the treated mice after a single dose of (mg/kg sc) 1.25
# Plasmodium berghei [11] = experiment: (§1) Change in mean survival time for control (average 6.2 days) versus treated mice (Mus musculus) 72 hrs after […] subcutaneous dose
# Mus musculus [12] = experiment: Antimalarial activity of compound administered as a single subcutaneous dose of 10mg/kg, 72 hrs post infection measured as number of mice (Mus musculus) surviving at 60 days post infection
# Procedure, shortened: (§2)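 Mice were infected with a normal drug-sensitive Plasmodium berghei strain. At 72 h postinfection each received one subcutaneous dose of compound dissolved or suspended in peanut oil, in five-mouse groups per dose. The read-out was the number of mice alive at 60 days postinfection, which were scored as cured.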
# Plasmodium berghei [13] = experiment: Antimalarial activity as 60-day survivors in Plasmodium berghei infected mice (Mus musculus) after single 160mg/kg subcutaneous dose 72 hr post infection; procedure, shortened: as §2
# Plasmodium berghei [14] = experiment: Antimalarial activity as 60-day survivors in infected mice (Mus musculus) after single 20 mg/kg subcutaneous dose 72hr post infection; procedure, shortened: as §2
# Plasmodium berghei [15] = experiment: Antimalarial activity as 60-day survivors in infected mice (Mus musculus) after single 320mg/kg subcutaneous dose 72 hr post infection; procedure, shortened: as §2
# Mus musculus [16] = experiment: Antimalarial activity, administered as a single subcutaneous dose of 40 mg/kg, 72 hrs post infection measured as number of mice (Mus musculus) surviving at 60 days post infection; procedure, shortened: as §2
# Mus musculus [17] = experiment: Antimalarial activity of compound administered as a single subcutaneous dose of 5mg/kg, 72-h postinfection measured as number of mice (Mus musculus) surviving at 60 days postinfection; procedure, shortened: as §2
# Mus musculus [18] = experiment: Antimalarial activity, administered as a single subcutaneous dose of 640 mg/kg, 72 hrs post infection measured as number of mice (Mus musculus) surviving at 60 days post infection; procedure, shortened: as §2
# Mus musculus [19] = experiment: Antimalarial activity, administered as a single subcutaneous dose of 80 mg/kg, 72 hrs post infection measured as number of mice (Mus musculus) surviving at 60 days post infection; procedure, shortened: as §2
# Plasmodium berghei [20] = experiment: Change in mean survival time for control (average 6.2 days) versus treated mice (Mus musculus) 72 hrs after 5 mg/kg subcutaneous dose
# Plasmodium berghei [21] = experiment: Change in mean survival time for control (average 6.2 days) versus treated mice (Mus musculus) 72 hrs after 640 mg/kg subcutaneous dose
# Plasmodium berghei [22] = experiment: as §1; remark: listed apart in the source
# Plasmodium berghei [23] = experiment: Change in mean survival time for control (average 6.2 days) versus treated mice (Mus musculus) 72 hrs after 160 mg/kg subcutaneous dose
# Plasmodium berghei [24] = experiment: Change in mean survival time for control (average 6.2 days) versus treated mice (Mus musculus) 72 hrs after […] subcutaneous dose
# Plasmodium berghei [25] = experiment: Change in mean survival time for control (average 6.2 days) versus treated mice (Mus musculus) 72 hrs after 20 mg/kg subcutaneous dose
# Plasmodium berghei [26] = experiment: Change in mean survival time for control (average 6.2 days) versus treated mice (Mus musculus) 72 hrs after 320 mg/kg subcutaneous dose
# Plasmodium berghei [27] = experiment: Difference in mean survival time in mice (Mus musculus) (control = 6.2 days) after single 40mg/kg subcutaneous dose 72hr post infection
# Plasmodium berghei [28] = experiment: Antimalarial activity in primary screen
# Plasmodium berghei [29] = experiment: Change in mean survival time for control (average of 6.2 days) versus treated mice (Mus musculus) 72 hrs after 80 mg/kg subcutaneous dose
# Plasmodium berghei [30] = experiment: Change in mean survival time for control (average 6.2 days) versus treated mice (Mus musculus) 72 hrs after 10 mg/kg subcutaneous dose
# Mus musculus [31] = experiment: Antimalarial activity of compound administered as a single subcutaneous dose of 40 mg/kg, 72-h postinfection measured as number of mice (Mus musculus) surviving at 60 days postinfection; procedure, shortened: as §2
SMILES,Delta MST (Plasmodium berghei [1]),Delta MST (Plasmodium berghei [2]),No. of mice cured (Mus musculus [12]),No. of mice cured (Plasmodium berghei [13]),No. of mice cured (Plasmodium berghei [14]),No. of mice cured (Plasmodium berghei [15]),No. of mice cured (Mus musculus [16]),No. of mice cured (Mus musculus [18]),No. of mice cured (Mus musculus [19]),Delta MST (Plasmodium berghei [20]),Delta MST (Plasmodium berghei [21]),Delta MST (Plasmodium berghei [22]),Delta MST (Plasmodium berghei [23]),Delta MST (Plasmodium berghei [24]),Delta MST (Plasmodium berghei [25]),Delta MST (Plasmodium berghei [26]),Delta MST (Plasmodium berghei [27]),ED30 (Plasmodium berghei [28]),Delta MST (Plasmodium berghei [29]),Delta MST (Plasmodium berghei [30]),other results
CC(C)(C)NCc1cc(Nc2cc[n+]([O-])c3cc(Cl)ccc23)cc(-c2ccc(Cl)cc2)c1O,0 days,26.3 days,1,3,4,4,4,4,2,–,–,–,–,–,–,–,–,–,–,–,Delta MST (Plasmodium berghei [3]): 13.4 days; Delta MST (Plasmodium berghei [4]): 0.2 days; Delta MST (Plasmodium berghei [5]): 28.9 days; Delta MST (Plasmodium berghei [6]): 13.9 days; Delta MST (Plasmodium berghei [7]): 24.9 days; Delta MST (Plasmodium berghei [8]): 11.4 days; Delta MST (Plasmodium berghei [9]): 20.6 days; Delta MST (Mus musculus [10]): 0; Delta MST (Plasmodium berghei [11]): 13.9 days; No. of mice cured (Mus musculus [17]): 1
CC(C)(C)NCc1cc(Nc2ccnc3cc(Cl)ccc23)cc(-c2ccc(Cl)cc2)c1O [TEBUQUINE],–,–,2,2,3,1,4,–,3,11.4 days,17.1 days,0.3 days,14.9 days,2.3 days,14.9 days,16.4 days,19.9 days,–,–,–,No. of mice cured (Mus musculus [17]): 1
CCN(CC)Cc1cc(Nc2ccnc3cc(Cl)ccc23)cc(-c2cccc(F)c2)c1O,–,–,–,3,2,1,3,3,2,5.6 days,15.8 days,0.4 days,14.8 days,1.8 days,23.6 days,13.8 days,25.1 days,12.4 mg/kg,12.8 days,23.2 days,No. of mice cured (Mus musculus [17]): 1
CCN(CC)Cc1cc(Nc2ccnc3cc(Cl)ccc23)cc(-c2cccnc2)c1O,–,–,1,4,1,4,1,3,1,10.6 days,34.8 days,1.8 days,18.8 days,5.4 days,13.6 days,37.8 days,20.3 days,31 mg/kg,19.6 days,8.6 days,No. of mice cured (Mus musculus [17]): 1
CCN(CC)Cc1cc(Nc2cc[n+]([O-])c3cc(Cl)ccc23)cc(-c2ccc(C(F)(F)F)cc2)c1O,0.2 days,27.9 days,1,3,2,2,2,1,3,–,–,–,–,–,–,–,–,7.4 mg/kg,–,–,Delta MST (Plasmodium berghei [3]): 13.2 days; Delta MST (Plasmodium berghei [4]): 2.6 days; Delta MST (Plasmodium berghei [5]): 33.6 days; Delta MST (Plasmodium berghei [6]): 12.7 days; Delta MST (Plasmodium berghei [7]): 28.6 days; Delta MST (Plasmodium berghei [8]): 13.6 days; Delta MST (Plasmodium berghei [9]): 19.7 days; Delta MST (Plasmodium berghei [11]): 16.5 days
CC(C)(C)NCc1cc(Nc2ccnc3cc(Cl)ccc23)cc(-c2ccc(F)cc2)c1O,–,–,1,1,1,–,3,–,1,8.9 days,14.4 days,1.7 days,11.9 days,7.5 days,18 days,16.6 days,15.2 days,–,12.4 days,16.5 days,–
CN(C)Cc1cc(Nc2cc[n+]([O-])c3cc(Cl)ccc23)cc(-c2ccc(Cl)cc2)c1O,0 days,17.8 days,1,5,3,3,3,1,3,–,–,0 days,–,–,–,–,–,–,–,–,Delta MST (Plasmodium berghei [4]): 5 days; Delta MST (Plasmodium berghei [5]): 27.8 days; Delta MST (Plasmodium berghei [6]): 17.9 days; Delta MST (Plasmodium berghei [7]): 26.3 days; Delta MST (Plasmodium berghei [8]): 17.6 days; Delta MST (Plasmodium berghei [9]): 21.9 days; Delta MST (Plasmodium berghei [11]): 20.7 days
CCC(C)NCc1cc(Nc2cc[n+]([O-])c3cc(Cl)ccc23)cc(-c2ccc(Cl)cc2)c1O (stereo not drawn),0 days,7.2 days,–,4,3,3,2,3,3,–,–,–,–,–,–,–,–,–,–,–,Delta MST (Plasmodium berghei [3]): 14.6 days; Delta MST (Plasmodium berghei [4]): 1.6 days; Delta MST (Plasmodium berghei [5]): 22.6 days; Delta MST (Plasmodium berghei [6]): 17.1 days; Delta MST (Plasmodium berghei [7]): 21.3 days; Delta MST (Plasmodium berghei [8]): 3.6 days; Delta MST (Plasmodium berghei [9]): 23.6 days; Delta MST (Mus musculus [10]): 0
CCC(C)NCc1cc(Nc2ccnc3cc(Cl)ccc23)cc(-c2ccc(Cl)cc2)c1O (stereo not drawn),–,–,–,–,3,1,–,–,3,11 days,–,0.2 days,14.2 days,2 days,21 days,12.5 days,15 days,–,14 days,23.6 days,No. of mice cured (Mus musculus [31]): 4
CCN(CC)Cc1cc(Nc2ccnc3cc(Cl)ccc23)cc(-c2ccc(C(F)(F)F)cc2)c1O,–,–,1,–,2,–,2,1,2,11 days,17 days,0 days,11.9 days,2 days,19.4 days,10.1 days,13 days,9.8 mg/kg,12 days,18.9 days,–
CCN(CC)Cc1cc(Nc2ccnc3cc(Cl)ccc23)cc(-c2cccc(F)c2F)c1O,–,–,1,2,2,4,3,4,3,13.7 days,19.8 days,0.7 days,35.1 days,6.7 days,22.2 days,19.8 days,39.4 days,8.7 mg/kg,33.3 days,16.7 days,–
CCN(CC)Cc1cc(Nc2cc[n+]([O-])c3cc(Cl)ccc23)cc(-c2ccc(Cl)cc2)c1O,0.7 days,14.2 days,2,5,3,5,4,5,5,–,–,–,–,–,–,–,–,9.2 mg/kg,–,–,Delta MST (Plasmodium berghei [4]): 1.3 days; Delta MST (Plasmodium berghei [5]): 20.9 days; Delta MST (Plasmodium berghei [7]): 36.9 days; Delta MST (Plasmodium berghei [8]): 5.7 days
